According to ChEMBL document CHEMBL4007489, “First Bispecific Inhibitors of the Epidermal Growth Factor Receptor Kinase and the NF-κB Activity As Novel Anticancer Agents” (J Med Chem, 2017):
Activity calls are given as the source filed them. The calls are words filed in the database; no cut-off is given here.

Columns and labels:
[1] = target: Inhibitor of nuclear factor kappa-B kinase subunit alpha (Homo sapiens) (UniProt O15111); test: Inhibition of TNFalpha-stimulated IKKalpha in human U937 cells assessed as residual activity at 10 uM in presence of ATP relative to control; assay type: cell-based
[2] = target: T1, Receptor-interacting serine/threonine-protein kinase 2 (Homo sapiens, UniProt O43353); test: Inhibition of TNFalpha-stimulated RIPK2 in human U937 cells assessed as residual activity at 10 uM in presence of ATP relative to control; assay type: cell-based
[3] = target: Inhibitor of nuclear factor kappa-B kinase subunit beta (Homo sapiens) (UniProt O14920); test: Inhibition of TNFalpha-stimulated IKKbeta in human U937 cells assessed as residual activity at 10 uM in presence of ATP relative to control; assay type: cell-based
[4] = target: Protein kinase C iota type (Homo sapiens) (UniProt P41743); test: Inhibition of TNFalpha-stimulated PKCI in human U937 cells assessed as residual activity at 10 uM in presence of ATP relative to control; assay type: cell-based
[5] = target: T1, Receptor-interacting serine/threonine-protein kinase 2; test: Inhibition of TNFalpha-stimulated RIPK2 in human U937 cells in presence of 5 uM ATP; assay type: cell-based
MDA-MB-231 [6] = test: cells; assay type: functional; details: Homo sapiens, MDA-MB-231, 48 h
[7] = target: Mitogen-activated protein kinase 14 (Homo sapiens) (UniProt Q16539); test: Inhibition of TNFalpha-stimulated SAPK2a in human U937 cells assessed as residual activity at 10 uM in presence of ATP relative to control; assay type: cell-based
Homo sapiens [8] = organism: Homo sapiens; details: at 10 µM;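 further: luciferase reporter readout of NF-kappaB activity in human U937 cells, compound added 3 h before TNFalpha stimulation, signal read 2.5 h after stimulation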
[9] = target: Mitogen-activated protein kinase kinase kinase 7 (Homo sapiens) (UniProt O43318); test: Inhibition of TNFalpha-stimulated TAK1 in human U937 cells assessed as residual activity at 10 uM in presence of ATP relative to control; assay type: cell-based
[10] = target: Protein kinase C zeta type (Homo sapiens) (UniProt Q05513); test: Inhibition of TNFalpha-stimulated PKCzeta in human U937 cells assessed as residual activity at 10 uM in presence of ATP relative to control; assay type: cell-based
[11] = target: T2, Epidermal growth factor receptor (Homo sapiens, UniProt P00533); test: biochemical; assay type: cell-based
[12] = target: T2, Epidermal growth factor receptor; details: at 150 nM
cells = assay type: cell-based; details: Homo sapiens, U-937
[13] = target: Serine/threonine-protein kinase TBK1 (Homo sapiens) (UniProt Q9UHD2); test: Inhibition of TNFalpha-stimulated TBK1 in human U937 cells assessed as residual activity at 10 uM in presence of ATP relative to control; assay type: cell-based
[14] = Solubility in water; assay type: physicochemical; details: buffer
[15] = Apparent oral clearance in NMRI nu/nu mouse at 10 mg/kg, sc administered as single dose by LC-MS analysis; assay type: ADME, organism-based; details: in vivo
Method in brief: (§1)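 Female NMRI nu/nu mice (28−32 g), nine animals per compound. Single sc injection of 10 mg/kg, formulated at 1 mg/mL in PBS/propylene glycol (80:20, v/v) by ultrasonication. Blood sampled at 10 min, 30 min, 1, 3, 8 and 24 h, two samples per animal, into heparinized tubes. Plasma proteins precipitated with acetonitrile containing griseofulvin internal standard. Quantified by LC-MS against calibration standards prepared in drug-free plasma.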

Mus musculus [16] = test: Toxicity in human MDA-MB-231 cells xenografted NMRI nu/nu mouse assessed as effect on organ morphology at 10 mg/kg, sc administered 5 days post tumor cell inoculation treated for 14 days followed by treatment pause for 6 days followed by treatment continuation on every second day until day 28 measured on day 7, 14 and day 28; assay type: organism-based; details: in vivo
Method in brief: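 Female NMRI nu/nu mice (~8 weeks old) received 2 × 10^6 MDA-MB-231 cells in Matrigel into each flank. Dosing began 5 days later (day 1), with 6 mice per group. Compound or vehicle was given sc in PBS/propylene glycol (80:20, v/v) at 1 mg/mL. Behaviour and body weight were followed. Organs were inspected morphologically after sacrifice on day 28.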

MDA-MB-231 [17] = test: Antitumor activity against human MDA-MB-231 cells xenografted in NMRI nu/nu mouse at 10 mg/kg, sc administered 5 days post tumor cell inoculation treated for 14 days followed by treatment pause for 6 days measured after 21 days; assay type: functional, organism-based
Method in brief: (§2)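 MDA-MB-231 cells, 2 × 10^6 per site in Matrigel, injected into both flanks of female NMRI nu/nu mice about 8 weeks old; 6 mice per group. From day 5 after inoculation (day 1), sc dosing in PBS/propylene glycol 80:20. Dosing every weekday for 14 days, then a 6-day pause, then every second day from day 21 to sacrifice on day 28. Tumor diameters measured weekly by calipers; unpaired two-tailed t test against vehicle.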

[18] = Half life in NMRI nu/nu mouse at 10 mg/kg, sc administered as single dose by LC-MS analysis; assay type: ADME, organism-based; details: in vivo; method in brief: as §1
[19] = Blood clearance in Sprague-Dawley rat by LC-MS/MS analysis; assay type: ADME
[20] = Drug uptake in NMRI nu/nu mouse at 10 mg/kg, sc administered as single dose after 24 hrs by LC-MS analysis; assay type: ADME, organism-based; details: in vivo, read-out: Drug uptake; method in brief: as §1
MDA-MB-231 [21] = test: Antitumor activity against human MDA-MB-231 cells xenografted in NMRI nu/nu mouse at 10 mg/kg, sc administered 5 days post tumor cell inoculation treated for 14 days followed by treatment pause for 6 days followed by treatment continuation on every second day until day 28 measured on day 7, 14 and day 28; assay type: functional, organism-based; method in brief: as §2
[22] = AUC (0 to 24 hrs) in NMRI nu/nu mouse at 10 mg/kg, sc administered as single dose by LC-MS analysis; assay type: ADME, organism-based; set-up: dose 10 mg/kg, time < 24 hr, route subcutaneous; details: in vivo; method in brief: as §1
Mus musculus [23] = test: Toxicity in human MDA-MB-231 cells xenografted NMRI nu/nu mouse assessed as effect on body weight at 10 mg/kg, sc administered 5 days post tumor cell inoculation treated for 14 days followed by treatment pause for 6 days followed by treatment continuation on every second day until day 28 measured on day 7, 14 and day 28; assay type: organism-based; details: in vivo
Method in brief: (§3)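 Mice bearing MDA-MB-231 xenografts were monitored for behaviour and body weight over the 28-day sc dosing schedule. Organ morphology was inspected after sacrifice.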

[24] = target: Serine/threonine-protein kinase pim-1 (Homo sapiens, UniProt P11309); test: Inhibition of human recombinant full length His-tagged PIM-1 expressed in baculovirus expression system
Mus musculus [25] = test: Toxicity in NMRI nu/nu mouse assessed as effect on organ morphology at 10 mg/kg, sc administered as single dose; assay type: organism-based; details: in vivo
Mus musculus [26] = test: Toxicity in human MDA-MB-231 cells xenografted NMRI nu/nu mouse assessed as anomalous behaviour at 10 mg/kg, sc administered 5 days post tumor cell inoculation treated for 14 days followed by treatment pause for 6 days followed by treatment continuation on every second day until day 28 measured on day 7, 14 and day 28; assay type: organism-based; details: in vivo; method in brief: as §3
[27] = Tmax in NMRI nu/nu mouse at 10 mg/kg, sc administered as single dose by LC-MS analysis; assay type: ADME, organism-based; details: in vivo; method in brief: as §1
[28] = target: Receptor tyrosine-protein kinase erbB-4 (Homo sapiens) (UniProt Q15303); test: Inhibition of N-terminal GST-tagged human recombinant ERBB4 expressed in baculovirus expression system
Homo sapiens [29] = organism: Homo sapiens; test: Inhibition of TNFalpha-stimulated NF-kappaB (unknown origin) expressed in human U937 cells at 5 uM incubated for 3 hrs followed by TNFalpha stimulation measured after 2.5 hrs by luciferase reporter gene assay; assay type: cell-based
Mus musculus [30] = test: Toxicity in NMRI nu/nu mouse assessed as anomalous behaviour at 10 mg/kg, sc administered as single dose; assay type: organism-based; details: in vivo
[31] = AUC (0 to infinity) in NMRI nu/nu mouse at 10 mg/kg, sc administered as single dose by LC-MS analysis; assay type: ADME, organism-based; set-up: dose 10 mg/kg, route subcutaneous, time infinity; details: in vivo; method in brief: as §1
[32] = Cmax in NMRI nu/nu mouse at 10 mg/kg, sc administered as single dose by LC-MS analysis; assay type: ADME, organism-based; set-up: dose 10 mg/kg, route subcutaneous; details: in vivo; method in brief: as §1
[33] = Half life in Sprague-Dawley rat liver microsomes assessed as parent compound remaining at 0.5 uM in presence of NADPH by LC-MS/MS analysis; assay type: ADME, microsome
[34] = target: Transcription factor p65 (Homo sapiens) (UniProt Q04206); test: Inhibition of IL-1beta-stimulated nuclear translocation of GFP-tagged NF-kappaB-p65 (unknown origin) expressed in CHO cells at 15 uM preincubated with IL-1beta for 30 mins followed by compound addition in presence of Pluronic F127 by fluorescence assay; assay type: cell-based
MDA-MB-231 [35] = test: Antitumor activity against human MDA-MB-231 cells xenografted in NMRI nu/nu mouse at 25 mg/kg, sc administered 5 days post tumor cell inoculation treated for 14 days followed by treatment pause for 6 days followed by treatment continuation on every second day until day 28 measured on day 7, 14 and day 28; assay type: functional, organism-based; method in brief: as §2
[36] = target: Transcription factor p65 (Homo sapiens) (UniProt Q04206); test: Inhibition of NF-kappaB-p65 binding to NF-kappaB response element oligonucleotide in nuclear extracts of 12 hrs compound pre-treated human MDA-MB-231 cells at 2.5 to 15 uM by ELISA
Method in brief: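 MDA-MB-231 cells treated with compound or DMSO for 12 h; in some runs TNFα (20 ng/mL final) added for a further 20 min at 37 °C. Nuclear extracts prepared on ice and protein measured by Bradford. 5 μg of extract incubated on plate-immobilized NF-κB response element oligonucleotide. Bound complexes detected with anti-p65 primary and HRP secondary antibody, read at 450 nm. Specificity checked by competition with free oligonucleotide; triplicates.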

[37] = target: Transcription factor p65 (Homo sapiens) (UniProt Q04206); test: Inhibition of IL-1beta-stimulated nuclear translocation of GFP-tagged NF-kappaB-p65 (unknown origin) expressed in CHO cells at 15 uM preincubated with IL-1beta for 30 mins followed by compound addition by fluorescence assay; assay type: cell-based
[38] = target: Receptor tyrosine-protein kinase erbB-4 (Homo sapiens) (UniProt Q15303); details: 0.5 uM

Sequence of Transcription factor p65 (Homo sapiens) (Q04206 whole entry): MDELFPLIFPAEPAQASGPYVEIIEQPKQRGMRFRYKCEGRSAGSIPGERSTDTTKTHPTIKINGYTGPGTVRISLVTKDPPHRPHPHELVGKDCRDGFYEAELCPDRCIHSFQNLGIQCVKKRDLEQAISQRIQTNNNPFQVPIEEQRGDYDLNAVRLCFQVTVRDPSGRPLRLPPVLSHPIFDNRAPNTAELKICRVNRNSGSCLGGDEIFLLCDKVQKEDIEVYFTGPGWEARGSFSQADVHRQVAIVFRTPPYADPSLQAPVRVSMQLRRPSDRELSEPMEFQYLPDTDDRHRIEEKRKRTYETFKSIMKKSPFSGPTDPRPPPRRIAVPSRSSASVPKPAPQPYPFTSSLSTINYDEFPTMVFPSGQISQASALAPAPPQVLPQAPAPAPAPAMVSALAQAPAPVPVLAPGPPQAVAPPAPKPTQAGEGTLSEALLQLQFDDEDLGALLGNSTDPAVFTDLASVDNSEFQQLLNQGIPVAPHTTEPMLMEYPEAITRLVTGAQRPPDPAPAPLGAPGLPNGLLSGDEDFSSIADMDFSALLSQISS
T2 sequence (P00533 whole entry): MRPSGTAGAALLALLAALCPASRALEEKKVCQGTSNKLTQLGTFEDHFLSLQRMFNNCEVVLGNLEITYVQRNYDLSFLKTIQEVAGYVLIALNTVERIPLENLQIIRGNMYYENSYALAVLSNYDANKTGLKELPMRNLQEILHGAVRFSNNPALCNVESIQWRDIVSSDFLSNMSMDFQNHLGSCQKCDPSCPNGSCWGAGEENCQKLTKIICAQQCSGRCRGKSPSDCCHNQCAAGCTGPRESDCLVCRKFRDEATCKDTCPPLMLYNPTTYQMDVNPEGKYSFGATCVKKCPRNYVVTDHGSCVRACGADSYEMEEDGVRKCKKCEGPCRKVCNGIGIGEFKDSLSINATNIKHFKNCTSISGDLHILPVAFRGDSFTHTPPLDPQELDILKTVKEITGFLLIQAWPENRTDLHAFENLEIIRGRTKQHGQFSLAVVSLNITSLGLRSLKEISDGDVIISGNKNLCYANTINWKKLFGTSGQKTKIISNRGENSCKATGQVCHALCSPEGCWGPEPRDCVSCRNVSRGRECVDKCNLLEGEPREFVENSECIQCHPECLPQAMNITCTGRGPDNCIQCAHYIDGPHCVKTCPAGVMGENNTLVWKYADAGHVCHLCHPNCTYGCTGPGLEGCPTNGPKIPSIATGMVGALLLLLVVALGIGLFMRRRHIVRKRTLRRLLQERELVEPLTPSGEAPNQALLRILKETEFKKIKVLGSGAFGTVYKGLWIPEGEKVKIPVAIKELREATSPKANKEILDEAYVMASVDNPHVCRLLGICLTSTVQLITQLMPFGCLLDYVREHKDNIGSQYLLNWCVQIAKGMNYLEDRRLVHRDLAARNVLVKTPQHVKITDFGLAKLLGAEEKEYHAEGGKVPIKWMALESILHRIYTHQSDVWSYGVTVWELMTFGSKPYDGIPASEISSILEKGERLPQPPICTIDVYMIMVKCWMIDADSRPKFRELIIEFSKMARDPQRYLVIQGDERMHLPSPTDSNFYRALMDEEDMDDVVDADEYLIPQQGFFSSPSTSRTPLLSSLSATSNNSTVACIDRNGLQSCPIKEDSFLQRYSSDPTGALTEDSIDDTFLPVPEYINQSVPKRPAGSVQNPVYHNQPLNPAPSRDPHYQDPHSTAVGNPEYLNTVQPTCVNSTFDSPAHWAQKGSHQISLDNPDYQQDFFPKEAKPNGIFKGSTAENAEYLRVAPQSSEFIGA
Sequence of Receptor tyrosine-protein kinase erbB-4 (Homo sapiens) (Q15303 whole entry): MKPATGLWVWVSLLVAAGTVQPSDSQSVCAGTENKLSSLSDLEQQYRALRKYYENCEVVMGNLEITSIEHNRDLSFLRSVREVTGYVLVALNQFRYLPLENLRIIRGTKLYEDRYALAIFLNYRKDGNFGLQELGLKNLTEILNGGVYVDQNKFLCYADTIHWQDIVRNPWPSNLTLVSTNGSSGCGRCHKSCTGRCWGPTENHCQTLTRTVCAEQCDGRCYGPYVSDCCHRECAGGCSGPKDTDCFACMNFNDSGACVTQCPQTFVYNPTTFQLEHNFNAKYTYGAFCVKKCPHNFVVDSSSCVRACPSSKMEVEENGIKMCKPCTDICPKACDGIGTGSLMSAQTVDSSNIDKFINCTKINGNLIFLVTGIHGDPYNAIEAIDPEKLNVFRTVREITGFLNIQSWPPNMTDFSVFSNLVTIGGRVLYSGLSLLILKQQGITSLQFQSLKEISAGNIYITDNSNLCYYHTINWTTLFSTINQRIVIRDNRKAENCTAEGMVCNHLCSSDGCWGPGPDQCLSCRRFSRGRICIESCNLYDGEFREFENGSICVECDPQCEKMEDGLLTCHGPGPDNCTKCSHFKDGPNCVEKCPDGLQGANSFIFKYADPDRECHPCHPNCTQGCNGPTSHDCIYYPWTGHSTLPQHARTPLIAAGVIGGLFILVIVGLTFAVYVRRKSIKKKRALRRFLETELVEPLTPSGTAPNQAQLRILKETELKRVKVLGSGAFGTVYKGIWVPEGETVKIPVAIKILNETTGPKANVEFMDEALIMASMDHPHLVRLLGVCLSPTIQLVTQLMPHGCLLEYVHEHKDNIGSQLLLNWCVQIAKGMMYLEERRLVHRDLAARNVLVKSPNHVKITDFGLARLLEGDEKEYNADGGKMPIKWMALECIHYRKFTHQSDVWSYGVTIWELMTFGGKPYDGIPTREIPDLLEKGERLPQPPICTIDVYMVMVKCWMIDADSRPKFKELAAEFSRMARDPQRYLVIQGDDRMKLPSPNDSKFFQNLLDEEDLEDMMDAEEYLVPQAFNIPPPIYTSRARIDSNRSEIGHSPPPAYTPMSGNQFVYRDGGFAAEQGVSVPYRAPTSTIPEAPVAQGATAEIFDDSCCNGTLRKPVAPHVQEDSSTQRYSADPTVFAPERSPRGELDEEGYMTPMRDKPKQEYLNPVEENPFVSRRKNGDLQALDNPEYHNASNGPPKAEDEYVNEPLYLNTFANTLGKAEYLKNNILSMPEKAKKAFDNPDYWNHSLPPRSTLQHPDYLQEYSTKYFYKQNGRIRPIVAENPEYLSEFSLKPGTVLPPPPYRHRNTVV
T1 sequence (O43353 whole entry): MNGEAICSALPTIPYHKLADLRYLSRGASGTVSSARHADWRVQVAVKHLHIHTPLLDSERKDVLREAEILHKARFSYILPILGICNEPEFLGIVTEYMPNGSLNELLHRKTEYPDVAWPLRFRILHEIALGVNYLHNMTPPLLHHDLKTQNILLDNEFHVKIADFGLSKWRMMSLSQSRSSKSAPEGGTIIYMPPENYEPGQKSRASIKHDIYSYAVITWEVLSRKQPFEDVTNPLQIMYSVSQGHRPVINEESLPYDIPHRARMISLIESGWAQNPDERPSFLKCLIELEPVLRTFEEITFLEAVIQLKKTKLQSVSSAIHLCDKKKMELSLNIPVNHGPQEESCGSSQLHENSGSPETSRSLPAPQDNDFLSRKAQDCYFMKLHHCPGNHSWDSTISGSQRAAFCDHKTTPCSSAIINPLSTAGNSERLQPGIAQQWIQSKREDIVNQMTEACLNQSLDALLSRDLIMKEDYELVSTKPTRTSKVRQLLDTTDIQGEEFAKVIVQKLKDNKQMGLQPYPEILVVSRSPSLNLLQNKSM
Sequence of Protein kinase C iota type (Homo sapiens) (P41743 whole entry): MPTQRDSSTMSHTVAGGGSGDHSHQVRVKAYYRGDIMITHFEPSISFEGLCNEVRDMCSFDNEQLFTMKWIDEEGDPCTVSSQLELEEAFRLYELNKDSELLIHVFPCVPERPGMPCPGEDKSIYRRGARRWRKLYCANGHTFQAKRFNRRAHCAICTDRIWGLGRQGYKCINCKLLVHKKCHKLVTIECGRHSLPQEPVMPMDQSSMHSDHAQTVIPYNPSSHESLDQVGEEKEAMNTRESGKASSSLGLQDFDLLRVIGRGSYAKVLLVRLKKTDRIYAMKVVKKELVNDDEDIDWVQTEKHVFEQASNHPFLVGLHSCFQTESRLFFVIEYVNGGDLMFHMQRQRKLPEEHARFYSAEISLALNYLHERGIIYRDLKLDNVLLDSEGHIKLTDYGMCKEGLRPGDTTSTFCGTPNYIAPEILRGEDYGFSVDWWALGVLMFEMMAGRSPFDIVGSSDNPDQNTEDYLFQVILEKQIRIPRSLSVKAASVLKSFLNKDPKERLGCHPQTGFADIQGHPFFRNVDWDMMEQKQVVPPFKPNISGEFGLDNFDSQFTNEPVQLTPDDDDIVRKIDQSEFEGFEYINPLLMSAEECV
Sequence of Protein kinase C zeta type (Homo sapiens) (Q05513 whole entry): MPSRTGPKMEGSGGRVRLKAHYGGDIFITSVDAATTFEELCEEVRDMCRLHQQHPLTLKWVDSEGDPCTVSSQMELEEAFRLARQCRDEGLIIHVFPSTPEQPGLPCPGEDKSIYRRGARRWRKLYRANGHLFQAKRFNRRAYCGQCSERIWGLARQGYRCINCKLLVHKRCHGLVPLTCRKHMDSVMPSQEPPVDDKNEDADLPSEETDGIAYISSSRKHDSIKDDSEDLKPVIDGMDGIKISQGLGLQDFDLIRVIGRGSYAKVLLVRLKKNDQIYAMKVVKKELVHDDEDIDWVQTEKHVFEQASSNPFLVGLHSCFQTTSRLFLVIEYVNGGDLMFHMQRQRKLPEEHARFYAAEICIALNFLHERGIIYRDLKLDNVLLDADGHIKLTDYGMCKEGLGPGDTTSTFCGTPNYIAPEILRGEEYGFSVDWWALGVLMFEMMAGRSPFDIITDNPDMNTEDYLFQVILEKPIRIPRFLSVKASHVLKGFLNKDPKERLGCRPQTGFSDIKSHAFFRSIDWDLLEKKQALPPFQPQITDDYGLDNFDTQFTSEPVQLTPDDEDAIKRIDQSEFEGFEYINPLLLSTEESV

Compound: S=C(NCc1ccccc1)Nc1ccc2ncnc(Nc3cccc(Br)c3)c2c1
- Activity [1]: 117%
- Activity [2]: 54%
- Activity [3]: 100%
- Activity [4]: 106%
- IC50 [5]: > 10000 nM
- GI50 (MDA-MB-231 [6]): 9500 nM
- Activity [7]: 78%
- inhibition (Homo sapiens [8]): 97%
- Activity [9]: 106%
- Activity [10]: 92%
- IC50 [11]: 17.2 nM
- inhibition [12]: 86.1%
- IC50 (cells): 4100 nM
- Activity [13]: 92%

Compound: Fc1cc(F)cc(NC(=S)Nc2ccc3ncnc(Nc4cccc(Cl)c4)c3c2)c1
- solubility [14]: Soluble
- CL/F [15]: 26.3 mL/min/kg
- Activity (Mus musculus [16]): Non-Toxic
- TGI (MDA-MB-231 [17]): Active
- half-life [18]: 7.8 h
- clearance [19]: 19 mL/min/kg
- GI50 (MDA-MB-231 [6]): 1100 nM
- concentration at 24 h [20]: 79 ng/mL
- TGI (MDA-MB-231 [21]): Active
- AUC(0-t) at 24 h [22]: 5440 ng·h/mL
- Activity (Mus musculus [23]): Non-Toxic
- inhibition [24]: inactive
- Activity (Mus musculus [25]): Non-Toxic
- Activity (Mus musculus [26]): Non-Toxic
- Tmax [27]: 8 h
- inhibition [28]: inactive
- inhibition (Homo sapiens [29]): 73.5%
- Activity (Mus musculus [30]): Non-Toxic
- AUC(0-inf) [31]: 6330 ng·h/mL
- Cmax [32]: 327 ng/mL
- IC50 [11]: 60.1 nM
- inhibition [12]: 87.6%
- IC50 (cells): 300 nM
- half-life at 0.5 µM [33]: 2.32 h

Compound: COc1cc2ncnc(Nc3ccc(F)c(Cl)c3)c2cc1OCCCN1CCOCC1 [GEFITINIB]
- solubility [14]: Soluble
- inhibition [34]: inactive
- TGI (MDA-MB-231 [35]): Active
- inhibition [36]: inactive
- inhibition [37]: inactive
- inhibition [38]: 46 to 76%
